ChEMBL document CHEMBL4382227, “Optimization and preclinical evaluation of novel histamine H3receptor ligands: Acetyl and propionyl phenoxyalkyl piperazine derivatives” (Bioorg Med Chem, 2018)
The source made the active and inactive calls. The rule behind the calls is not given here.

Columns and labels:
Histamine H3 receptor = Histamine H3 receptor (Homo sapiens, UniProt Q9Y5N1); test: Displacement of [3H]N-alpha-methylhistamine from full length recombinant human H3R expressed in HEK293 cell membranes after 90 mins by beta scintillation counting method
Outline: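 Frozen crude membranes from HEK-293 cells stably expressing full-length human H3R were incubated 90 min at RT with shaking, with [3H]Nα-methylhistamine (2 nM; KD 3.08 nM) and 5–11 concentrations of test compound between 0.01 nM and 10 μM. Nonspecific binding was defined with pitolisant 10 μM. Samples were filtered on PEI-treated GF/B filters and washed with ice-cold water. Ki was derived from IC50 by Cheng-Prusoff; ≥3 experiments, each in at least duplicate.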

HepG2 [1] = test: Induction of phospholipidosis in human HepG2 cells assessed as increase in number of cellular lysosomes at 50 uM after 72 hrs by LYSO-ID Red and Hoechst 33342 staining based fluorescence microscopic method; type: cell-based; details: hepg2, 72 h
HepG2 [2] = test: Cytotoxicity against human HepG2 cells assessed as decrease in cell viability at 10 uM by MTS assay relative to control; type: cell-based; details: hepg2, 10 µM
Outline: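 HepG2 human hepatoma cells (ATCC HB-8065) were exposed to the test compound at concentrations that included 10 and 100 μM. Viability was read by the MTS assay at 490 nm absorbance and expressed relative to an untreated negative control. Doxorubicin and CCCP served as reference toxins. Significance was tested by one-way ANOVA with Bonferroni's comparison test.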

HepG2 [3] = test: Cytotoxicity against human HepG2 cells assessed as decrease in cell viability at 10 to 100 uM by MTS assay relative to control; type: cell-based; details: hepg2, 100 µM
Outline: (§1)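 HepG2 hepatoma cells; viability read by MTS at 490 nm against untreated negative control. Doxorubicin and CCCP served as reference toxins. One-way ANOVA with Bonferroni.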

[4] = Toxicity in CD-1 mouse assessed as effect on spontaneous activity by measuring decrease in locomotor activity at 5 mg/kg, ip measured at 30 mins post dose for 20 mins; type: organism-based; details: in vivo
Outline: (§2)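 Male CD-1 mice (20–22 g) were placed in the activity cage immediately after i.p. dosing. Distance travelled was recorded from 30 min post-dose over 20 min. Groups had 6–8 animals.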

Rattus norvegicus [5] = test: Protection against development of overweight in Wistar rat fed with palatable feed assessed as weight gain at 3 mg/kg, ip once daily for 14 days measured on day 9 during compound dosing relative to control; type: functional
Outline: (§3)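 Male Wistar rats (initial 160–180 g), housed in pairs, given palatable diet (peanuts, condensed milk, milk chocolate with hazelnuts, Greek cheese) and dosed i.p. once daily in the morning for 14 days in 1% Tween 80; controls were vehicle on palatable or standard diet. Food intake was recorded three times per week and body weight daily before dosing. Results are mean ± SEM, n = 6; two-way ANOVA with Bonferroni.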

[6] = Toxicity in Wistar rat fed with palatable diet assessed as effect on spontaneous activity by measuring induction of hyperlocomotion at 3 mg/kg, ip for 13 days measured on day 1 and 13 at 24 hrs post dose; type: organism-based; details: in vivo
Outline: (§4)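 Wistar rats on palatable diet, housed in pairs in home cages, received daily i.p. dosing. Spontaneous activity was recorded by an RFID system for 24 h after dosing on days 1 and 13. Results are mean ± SEM, n = 6; multiple t-test.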

Rattus norvegicus [7] = test: Anorectic activity in Wistar rat fed with palatable diet assessed as reduction in amount of calories consumed at 3 mg/kg, ip once daily for 14 days; type: functional, organism-based; outline: as §3
Rattus norvegicus [8] = test: Protection against hyperglycemia in Wistar rat fed with palatable feed assessed as decrease in plasma glucose level at 3 mg/kg, ip once daily for 14 days by spectrophotometric method; type: functional, organism-based
Outline: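 On day 15, plasma was taken from the left carotid artery 20 min after i.p. heparin (1000 j/rat) and thiopental (70 mg/kg b.w.), and peritoneal fat was weighed. Glucose was measured by an enzymatic colorimetric test read at 500 nm. Rats had been on palatable diet with daily i.p. dosing in 1% Tween 80 for 14 days.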

Rattus norvegicus [9] = test: Protection against development of overweight in Wistar rat fed with palatable feed assessed as decrease in peritoneal fat at 3 mg/kg, ip once daily for 14 days measured on day 15; type: functional, organism-based
Rattus norvegicus [10] = test: Protection against development of overweight in Wistar rat fed with palatable feed assessed as decrease in weight gain at 1 mg/kg, ip once daily for 14 days measured daily during compound dosing; type: functional, organism-based; outline: as §3
[11] = Toxicity in CD-1 mouse assessed as effect on spontaneous activity by measuring decrease in locomotor activity at 3 mg/kg, ip measured at 30 mins post dose for 20 mins; type: organism-based; details: in vivo; outline: as §2
[12] = Metabolic stability in human liver microsomes assessed as parent compound remaining after 120 mins by UPLC analysis; type: ADME, Microsome; details: read-out: Stability
Rattus norvegicus [13] = test: Protection against development of overweight in Wistar rat fed with palatable feed assessed as weight gain at 3 mg/kg, ip once daily for 14 days measured on day 14 during compound dosing relative to control; type: functional; outline: as §3
Rattus norvegicus [14] = test: Protection against development of overweight in Wistar rat fed with preferantial feed assessed as decrease in weight gain at 3 mg/kg, ip once daily for 14 days measured daily during compound dosing; type: functional, organism-based; outline: as §3
[15] = Toxicity in Wistar rat fed with palatable diet assessed as effect on spontaneous activity by measuring induction of sedation at 3 mg/kg, ip for 13 days measured on day 1 and 13 at 24 hrs post dose; type: organism-based; details: in vivo; outline: as §4
Rattus norvegicus [16] = test: Protection against development of overweight in Wistar rat fed with palatable feed assessed as decrease in weight gain at 3 mg/kg, ip once daily for 14 days; type: functional, organism-based; outline: as §3
HepG2 [17] = test: Cytotoxicity against human HepG2 cells assessed as decrease in cell viability at 1 uM by MTS assay relative to control; type: cell-based; details: hepg2, 1 µM; outline: as §1

Histamine H3 receptor, sequence (Q9Y5N1 whole entry): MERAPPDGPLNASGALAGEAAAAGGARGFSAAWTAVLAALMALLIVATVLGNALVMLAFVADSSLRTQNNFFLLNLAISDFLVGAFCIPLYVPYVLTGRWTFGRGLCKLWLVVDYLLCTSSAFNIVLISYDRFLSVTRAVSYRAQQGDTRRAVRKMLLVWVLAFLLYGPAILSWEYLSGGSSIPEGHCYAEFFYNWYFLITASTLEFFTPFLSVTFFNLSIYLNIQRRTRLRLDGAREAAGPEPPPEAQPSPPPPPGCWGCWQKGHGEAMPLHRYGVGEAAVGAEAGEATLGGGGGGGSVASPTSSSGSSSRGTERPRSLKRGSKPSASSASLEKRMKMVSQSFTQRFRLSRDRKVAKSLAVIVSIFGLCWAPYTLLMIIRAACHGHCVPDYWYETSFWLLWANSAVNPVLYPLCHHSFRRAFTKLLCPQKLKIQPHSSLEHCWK

Row | Ki (Histamine H3 receptor) [nM] | Compound | other results
1 | 4890 | CC(=O)c1ccc(OCCCN2CCN(C(=O)C3CCCO3)CC2)cc1 (centres undefined) | 
2 | 4040 | CCC(=O)c1ccc(OCCCCN2CCN(c3cnccn3)CC2)cc1 | 
3 | 1390 | CCC(=O)c1ccc(OCCCN2CCN(C(=O)C3CCCO3)CC2)cc1 (centres undefined) | 
4 | 1440 | CCC(=O)c1ccc(OCCCCN2CCN(c3ccccn3)CC2)cc1 | 
5 | 3390 | CCC(=O)c1ccc(OCCCN2CCN(c3cnccn3)CC2)cc1 | 
6 | 5.2 | CCC(=O)c1ccc(OCCCN2CCN(c3ccncc3)CC2)cc1 | Activity [4]: Toxic; Activity (Rattus norvegicus [16]): inactive; Activity [11]: Non-Toxic
7 | 15.4 | CCC(=O)c1ccc(OCCCCN2CCN(c3ccncc3)CC2)cc1 | 
8 | 1720 | CCC(=O)c1ccc(OCCCN2CCN(c3ncccn3)CC2)cc1 | 
9 | > 10000 | CCC(=O)c1ccc(OCCCCN2CCN(C(=O)C3CCCO3)CC2)cc1 (centres undefined) | 
10 | 3630 | CCC(=O)c1ccc(OCCCCN2CCN(c3ncccn3)CC2)cc1 | 
11 | 377 | CCC(=O)c1ccc(OCCCN2CCN(c3ccccn3)CC2)cc1 | 
12 | > 10000 | CC(=O)c1ccc(OCCCCN2CCN(C(=O)C3CCCO3)CC2)cc1 (centres undefined) | 
13 | 192 | CCC(=O)c1ccc(OCCCN2CCN(c3cccnc3)CC2)cc1 | 
14 | 1390 | CCC(=O)c1ccc(OCCCCN2CCN(c3cccnc3)CC2)cc1 | 

Further lines, the compound ahead of its results:

Row | Compound | Ki (Histamine H3 receptor) [nM] | other results
15 | CC(=O)N1CCN(c2ccc(OCC3COC(Cn4ccnc4)(c4ccc(Cl)cc4Cl)O3)cc2)CC1 (centres undefined) [KETOCONAZOLE] |  | Activity (HepG2 [1]): Toxic
16 | CC(=O)c1ccc(OCCCCN2CCN(c3cnccn3)CC2)cc1 | 1230 | 
17 | N#CC(C#N)=NNc1cccc(Cl)c1 [CARBONYL CYANIDE M-CHLOROPHENYLHYDRAZONE] |  | Activity (HepG2 [2]): > 50%
18 | CC(=O)c1ccc(OCCCCN2CCN(c3cccnc3)CC2)cc1 | 908 | 
19 | CC(=O)c1ccc(OCCCN2CCN(c3ccccn3)CC2)cc1 | 315 | 
20 | CC(=O)c1ccc(OCCCN2CCN(c3ccncc3)CC2)cc1 | 10.2 | Activity (HepG2 [3]): 10%; Activity [4]: Toxic; Activity (Rattus norvegicus [5]): 8.64%; Activity [6]: Non-Toxic; Activity (Rattus norvegicus [7]): Active; Activity (Rattus norvegicus [8]): Active; Activity (Rattus norvegicus [9]): Active; Activity (Rattus norvegicus [10]): inactive; Activity [11]: Non-Toxic; remaining at 2 h [12]: 91.3%; Activity (HepG2 [1]): Non-Toxic; Activity (Rattus norvegicus [13]): 7.89%; Activity (Rattus norvegicus [14]): Active; Activity [15]: Non-Toxic
21 | CC(=O)c1ccc(OCCCCN2CCN(c3ccncc3)CC2)cc1 | 115 | 
22 | CC(=O)c1ccc(OCCCN2CCN(c3cnccn3)CC2)cc1 | 2320 | 
23 | CC(=O)c1ccc(OCCCN2CCN(c3cccnc3)CC2)cc1 | 499 | 
24 | CC(=O)c1ccc(OCCCCN2CCN(c3ccccn3)CC2)cc1 | 3700 | 
25 | CC(=O)c1ccc(OCCCCN2CCN(c3ncccn3)CC2)cc1 | 1630 | 
26 | COc1cccc2c1C(=O)c1c(O)c3c(c(O)c1C2=O)C[C@@](O)(C(=O)CO)C[C@@H]3O[C@H]1C[C@H](N)[C@H](O)[C@H](C)O1 [DOXORUBICIN] |  | Activity (HepG2 [17]): > 50%
27 | CC(=O)c1ccc(OCCCN2CCN(c3ncccn3)CC2)cc1 | 2450 | 
